Laboratory results as given in BindingDB's records for doi:10.1016/j.bmc.2018.07.042 (Human Biomolecular Research Institute, 2018).

Tests used:
[1] = molecular target: T1, Cellular tumor antigen p53 (Homo sapiens, UniProt P04637); test: Induction of p53 transcriptional activity (unknown origin) expressed in HEK293 cells coexpressing TK-driven Rluc after 20 to 22 hrs by luciferase reporter gene assay
Summary of the method: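 Transient transfection of HEK-293 cells with a p53-Luc vector (13x p53-binding consensus response element) plus TK-driven Renilla luciferase for normalization. Protocol was as for the Wnt reporter, but final serum was 2.5%. Cells were treated or given DMSO for 20-22 h in triplicate. Firefly/Renilla signal relative to DMSO was fit by nonlinear regression for […].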

[2] = molecular target: T1, Cellular tumor antigen p53; test: Activation of p53 in human MCF7 cell lysates assessed as increase in total p53 protein level by Western blot analysis

T1 sequence (P04637 whole entry): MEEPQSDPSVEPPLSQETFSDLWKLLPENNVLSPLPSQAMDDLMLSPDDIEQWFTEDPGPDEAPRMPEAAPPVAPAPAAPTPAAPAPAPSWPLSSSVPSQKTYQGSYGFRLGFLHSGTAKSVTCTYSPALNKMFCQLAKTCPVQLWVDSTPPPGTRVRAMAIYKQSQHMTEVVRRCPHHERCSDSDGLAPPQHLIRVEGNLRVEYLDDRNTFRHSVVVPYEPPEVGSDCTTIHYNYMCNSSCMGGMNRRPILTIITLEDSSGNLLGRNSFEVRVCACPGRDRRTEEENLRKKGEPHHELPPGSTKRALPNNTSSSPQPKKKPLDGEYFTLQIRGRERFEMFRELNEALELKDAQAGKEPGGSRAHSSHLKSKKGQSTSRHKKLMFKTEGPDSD

Compound | EC50 [1] | EC50 [2]
O=S(=O)(c1ccc(-n2cncn2)cc1)N1CCCc2ccccc21 | > 5000 nM | 
O=C1CCCN1c1ccc(S(=O)(=O)N2CCCc3ccccc32)cc1 | 12 nM | 
CC(C)(C)c1ccc2c(c1)CCCN2S(=O)(=O)c1ccc(N2CCCC2=O)cc1 | 152 nM | 
CN1CCN(S(=O)(=O)c2ccc(N3CCC=N3)cc2)c2ccccc21 | 74 nM | 
CCCN(c1ccccc1)S(=O)(=O)c1ccc(N2CCCC2=O)cc1 | 158 nM | 
CN1CCN(S(=O)(=O)c2ccc(N3CCCC3)cc2)c2ccccc21 | 65 nM | 

Now those with a lower EC50 [1], led by results:

EC50 [1] | EC50 [2] | Compound
4 nM |  | COc1ccc2c(c1)N(C)CCN2S(=O)(=O)c1ccc(N2CCCC2=O)cc1
2 nM | 18 nM | CN1CCN(S(=O)(=O)c2ccc(N3CCCC3=O)cc2)c2ccccc21
4 nM |  | Cc1ccc2c(c1)CCCN2S(=O)(=O)c1ccc(N2CCCC2=O)cc1
9 nM |  | COc1ccc2c(c1)CCCN2S(=O)(=O)c1ccc(N2CCCC2=O)cc1
